For nine compounds, MIC results are on record in ChEMBL document CHEMBL3864185, “Identification of N-(2-Phenoxyethyl)imidazo[1,2-a]pyridine-3-carboxamides as New Antituberculosis Agents” (ACS Med Chem Lett, 2016).

The subject of test [1] is Mycobacterium tuberculosis. Nature of the test: Antimycobacterial activity against isoniazid/rifampicin-resistant Mycobacterium tuberculosis isolate 9160 after 7 days by microplate alamar blue assay. It is filed as functional. The note with it: isolate 9160, 168 h. In outline:
(§1)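 Microplate Alamar Blue Assay against clinical MDR M. tuberculosis isolates 11168 and 9160, both resistant to isoniazid and rifampicin. Read-out was fluorescence. MIC was the lowest concentration that reduced fluorescence by >90% versus the mean of replicate bacterium-only controls.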

The subject of test [2] is Mycobacterium tuberculosis. Nature of the test: Antimycobacterial activity against isoniazid/rifampicin-resistant Mycobacterium tuberculosis isolate 11168 after 7 days by microplate alamar blue assay. The test is classed as functional. The note with it: isolate 11168, 168 h. Summed up: as §1

Converted amounts (≈) assume the structure as drawn.

Consider `Cc1ccc2nc(C)c(C(=O)NCCOc3ccc(Cl)cc3)n2c1`, for which the MIC in test [1] turned out to be 0.028 µg/mL (≈ 0.0814 µM); in test [2], 0.025 µg/mL (≈ 0.0727 µM).

In the case of `Cc1cccc(OCCNC(=O)c2c(C)nc3ccc(C)cn23)c1`, the minimal inhibitory concentration (MIC) came to 0.033 µg/mL (≈ 0.102 µM) in test [1] and 0.026 µg/mL (≈ 0.0804 µM) in test [2].

In the case of `Cc1ccc2nc(C)c(C(=O)NCCOc3ccc(Br)cc3)n2c1`, the minimal inhibitory concentration (MIC) is 0.051 µg/mL (≈ 0.131 µM) in test [1] and 0.036 µg/mL (≈ 0.0927 µM) in test [2].

As to `COc1cccc(OCCNC(=O)c2c(C)nc3ccc(C)cn23)c1`, the MIC was 0.035 µg/mL (≈ 0.103 µM) in test [1] and 0.029 µg/mL (≈ 0.0854 µM) in test [2].

Consider `Cc1ccc2nc(C)c(C(=O)NCCOc3ccccc3C)n2c1`, for which the MIC in test [1] was determined as 0.05 µg/mL (≈ 0.155 µM); in test [2], 0.036 µg/mL (≈ 0.111 µM).

In the case of `COc1ccc(OCCNC(=O)c2c(C)nc3ccc(C)cn23)cc1`, the minimal inhibitory concentration (MIC) in test [1] was 0.034 µg/mL (≈ 0.1 µM); in test [2] it was 0.026 µg/mL (≈ 0.0766 µM).

Take `Cc1ccc2nc(C)c(C(=O)NCCOc3ccccc3)n2c1`: the MIC in test [1] stood at 0.047 µg/mL (≈ 0.152 µM); in test [2], 0.03 µg/mL (≈ 0.097 µM).

As to `NNC(=O)c1ccncc1` [ISONIAZID], the minimal inhibitory concentration (MIC) in test [1] and in test [2] was greater than 40 µg/mL each time.

As to `CO[C@H]1/C=C/O[C@@]2(C)Oc3c(C)c(O)c4c(O)c(c(/C=N/N5CCN(C)CC5)c(O)c4c3C2=O)NC(=O)/C(C)=C\C=C\[C@H](C)[C@H](O)[C@@H](C)[C@@H](O)[C@@H](C)[C@H](OC(C)=O)[C@@H]1C` [RIFAMPIN], the values for the minimum inhibitory concentration (MIC) in test [1] and in test [2] were 38.6 µg/mL (≈ 47 µM) and 36.9 µg/mL (≈ 44.8 µM), respectively.
